Experimental data published in ChEMBL document CHEMBL2034847, “Discovery of Plasmodium vivax N-myristoyltransferase inhibitors: screening, synthesis, and structural characterization of their binding mode” (J Med Chem, 2012).

Assays:
[1] = biological target: T1, Glycylpeptide N-tetradecanoyltransferase 1 (Homo sapiens, UniProt P30419); assay: Inhibition of human N-myristoyltransferase 1 using human pp60Src92-16 amino acids) as substrate; settings: read-out: Ki(app)
T1 sequence (P30419 whole entry): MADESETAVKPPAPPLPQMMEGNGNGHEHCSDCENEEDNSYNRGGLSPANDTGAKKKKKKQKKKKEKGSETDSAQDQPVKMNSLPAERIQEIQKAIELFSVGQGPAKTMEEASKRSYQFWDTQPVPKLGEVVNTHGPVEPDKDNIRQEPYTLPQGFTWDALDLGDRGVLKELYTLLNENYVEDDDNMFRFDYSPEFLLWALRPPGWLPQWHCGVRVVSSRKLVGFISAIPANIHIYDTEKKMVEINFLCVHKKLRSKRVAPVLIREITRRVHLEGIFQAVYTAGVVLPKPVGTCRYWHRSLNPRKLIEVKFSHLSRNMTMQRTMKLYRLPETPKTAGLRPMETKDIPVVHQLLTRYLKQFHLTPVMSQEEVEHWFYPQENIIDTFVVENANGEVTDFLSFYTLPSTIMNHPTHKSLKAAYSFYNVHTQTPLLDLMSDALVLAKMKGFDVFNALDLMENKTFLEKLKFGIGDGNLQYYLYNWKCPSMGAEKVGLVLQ

[2] = biological target: T2, Glycylpeptide N-tetradecanoyltransferase 2 (Homo sapiens, UniProt O60551); assay: Inhibition of human N-myristoyltransferase 2 using human pp60Src92-16 amino acids) as substrate; settings: read-out: Ki(app)
T2 sequence (O60551 whole entry): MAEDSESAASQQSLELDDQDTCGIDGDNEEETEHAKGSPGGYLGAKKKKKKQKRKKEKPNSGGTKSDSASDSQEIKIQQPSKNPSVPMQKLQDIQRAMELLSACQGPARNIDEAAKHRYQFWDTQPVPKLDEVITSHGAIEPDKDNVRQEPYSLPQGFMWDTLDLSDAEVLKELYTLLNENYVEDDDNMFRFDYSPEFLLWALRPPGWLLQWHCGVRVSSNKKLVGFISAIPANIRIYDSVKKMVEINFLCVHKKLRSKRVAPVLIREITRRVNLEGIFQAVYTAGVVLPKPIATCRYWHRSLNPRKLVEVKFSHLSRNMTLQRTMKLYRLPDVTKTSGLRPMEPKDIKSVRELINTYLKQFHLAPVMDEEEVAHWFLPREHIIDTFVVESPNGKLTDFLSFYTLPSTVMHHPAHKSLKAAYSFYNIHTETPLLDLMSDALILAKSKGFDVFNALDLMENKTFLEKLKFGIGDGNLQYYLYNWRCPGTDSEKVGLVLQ
Outline: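 Recombinant human NMT2 was tested in a fluorogenic plate assay adapted from a published NMT method. Apparent Ki values are the mean ± SD of duplicates.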

[3] = Inhibition of Plasmodium vivax recombinant N-myristoyltransferase using human pp60Src92-16 amino acids) as substrate; settings: for Ki: read-out: Ki(app)
Outline: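 Recombinant P. vivax NMT in a 96-well fluorogenic NMT assay. Values are reported as apparent Ki, mean ± SD from duplicates.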

IC50 [3] [µM] | SMILES | Ki [1] [µM] | Ki [2] [µM] | Ki [3] [µM]
– | CCCCc1c(C)nc2ccccc2c1SCCC#N | > 100 | > 100 | 2.46
– | CCCCc1c(C)nc2ccc(Br)cc2c1SCCC#N | > 100 | > 100 | 21.6
– | CCCCc1c(C)nc2ccc(OC)cc2c1SCCC#N | – | 11.4 | –
26.4 | COc1ccc(CNc2sc3c(c2C#N)CC(C)(C)OC3)cc1 | – | – | –
11.4 | CCc1ccc2c(c1)S(=O)(=O)C(C(F)(F)F)CO2 (stereo not drawn) | – | – | –
26.3 | CCN(CC)Cc1c(O)ccc2ccccc12 | – | – | –
– | CCc1c(C)nc2ccc(OC)cc2c1SCCC#N | – | 23.2 | 3.23
– | COc1ccc2nc(C)cc(SCCC#N)c2c1 | > 100 | > 100 | > 100
– | CCOC(=O)c1cnc2ccc(OC)cc2c1SCCC#N | – | – | 4.74
– | CCOC(=O)c1cnc2ccccc2c1SCCC#N | > 100 | > 100 | 24.4
– | CCOC(=O)c1c(C)nc2ccccc2c1SCCC#N | – | 41.5 | 24.4
– | CCOC(=O)c1c(CC)nc2ccccc2c1SCCC#N | 47.9 | 94.2 | 60.6
– | CCCc1nc2ccccc2c(SCCC#N)c1C(=O)OCC | > 100 | > 100 | > 100
– | C#CCCSc1c(CCCC)c(C)nc2ccc(OC)cc12 | > 100 | > 100 | 11.6
– | CCCCc1c(C)nc2ccc(OC)cc2c1SCCCC#N | 47.6 | 46.1 | 35.2
– | CCCCc1c(C)nc2ccc(OC)cc2c1SCC#N | – | – | > 100
– | CCCCc1c(C)nc2ccc(OC)cc2c1SCCCO | > 100 | > 100 | 17.4
– | CCCCc1c(C)nc2ccc(OC)cc2c1SCCc1ccccc1 | – | – | > 100
– | CCOC(=O)c1c(C)nc2ccccc2c1NCC#N | – | – | > 100
– | CCOC(=O)c1cnc2ccc(F)cc2c1SCCC#N | – | 37.5 | 7.77
– | CCOC(=O)c1cnc2ccc(C)cc2c1SCCC#N | – | > 100 | 6.97
– | CCOC(=O)c1cnc2ccc(Cl)cc2c1SCCC#N | > 100 | > 100 | 10.4
– | CCOC(=O)c1cnc2ccc(C(C)=O)cc2c1SCCC#N | – | – | > 100
– | CCOC(=O)c1cnc2ccc(C(C)O)cc2c1SCCC#N (stereo not drawn) | – | – | > 100
